Results as given in ChEMBL document CHEMBL4811254, “Beyond Basicity: Discovery of Nonbasic DENV-2 Protease Inhibitors with Potent Activity in Cell Culture” (J Med Chem, 2021).
Activity calls are given as the source filed them. The rule behind the calls is not given here.

Experiments:
[1] = target: Genome polyprotein (dengue virus type 2) (UniProt P29990); experiment: Inhibition of NS2B-NS3 protease in DENV2proHeLa system assessed as inhibition of luciferase signal at 12.5 uM incubated for 24 hrs by luciferase reporter gene assay; type: cell-based; conditions: HeLa
How it was run: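 Stable DENV2proHeLa cells seeded at 2 × 10⁴/well and dosed immediately, then incubated 24 h at 37 °C. Cells lysed 15 min at room temperature. Luciferase read with coelenterazine (2.75 μM in PBS) injection, luminescence 5 s. Triplicates; percent inhibition calculated relative to untreated control; background from cell-free wells.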

Genome polyprotein = Genome polyprotein (dengue virus type 2, UniProt P29990); experiment: Inhibition of NS2B-NS3 protease in DENV2proHeLa system assessed as inhibition of luciferase signal incubated for 24 hrs by luciferase reporter gene assay; type: cell-based, HeLa
How it was run: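 HeLa cells stably carrying the reporter system, 2 × 10⁴ per well, given inhibitor at seeding and held 24 h at 37 °C. Cells lysed 15 min at room temperature. Luciferase read for 5 s after injecting coelenterazine (2.75 μM in PBS). Triplicate wells per concentration; percent inhibition taken against untreated cells. EC50/EC90 from 4-parameter dose-response fit, background from cell-free wells subtracted.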

[2] = Cytotoxicity against human HeLa cells assessed as reduction in cell viability incubated for 24 hrs by CellTiter-Blue assay; type: cell-based
How it was run: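 Viability by CellTiter-Blue in HeLa or Huh-7 cells exposed to compound dilutions. Plates run in parallel with the reporter assay (HeLa) or the virus titer assay (Huh-7).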

[3] = target: Prothrombin (Homo sapiens) (UniProt P00734); experiment: Inhibition of thrombin in human plasma using Boc-Val-Pro-Arg-AMC as substrate at 25 uM preincubated with enzyme for 15 mins followed by substrate addition and measured for 15 mins by fluorimetric assay; type: cell-free; conditions: time 30.0 min
Trypsin (Homo sapiens) = Trypsin (Homo sapiens) (UniProt P07477+P07478+P35030); experiment: Inhibition of trypsin (unknown origin) using Boc-Val-Pro-Arg-AMC as substrate at 50 uM preincubated with enzyme for 15 mins followed by substrate addition and measured for 15 mins by fluorimetric assay; type: protein assay; conditions: time 30.0 min

Compound	inhibition [1] [%]	EC50 (Genome polyprotein) [µM]	CC50 at 24 h [2] [µM]	inhibition [3]	inhibition (Trypsin (Homo sapiens))
CCCCCC(=O)N[C@H](C(=O)NCCc1ccc(O)cc1)c1ccc(OCc2ccccc2)cc1	58	10	> 25	inactive	inactive
NC(=O)c1ccc(CNC(=O)[C@@H](NC(=O)CCc2ccccc2)c2ccc(OCc3ccccc3)cc2)cc1	57	12	> 50	inactive	inactive
NC(=O)c1ccc(CNC(=O)[C@@H](NC(=O)C2CCC2)c2ccc(OCc3ccccc3)cc2)cc1	45	–	> 50	inactive	inactive
CCCCCC(=O)N[C@@H](C(=O)NCc1ccc(C(N)=O)cc1)c1ccc(OCc2ccccc2)cc1	35	–	> 50	inactive	inactive
CCCCCC(=O)N[C@H](C(=O)Nc1ccc(S(N)(=O)=O)cc1)c1ccc(OCc2ccccc2)cc1	< 10	–	> 50	inactive	inactive
CCCCCC(=O)N[C@H](C(=O)NCc1ccc(OC)cc1)c1ccc(OCc2ccccc2)cc1	35	28	> 50	inactive	inactive
NC(=O)c1cccc(NC(=O)[C@@H](NC(=O)c2ccc(-c3ccccc3)cc2)c2ccc(OCc3ccccc3)cc2)c1	79	1.7	> 100	inactive	inactive
CCCCCC(=O)N[C@H](C(=O)NCc1ccc(C(N)=O)cc1)c1ccc(C(F)(F)F)cc1	31	–	> 50	inactive	inactive
NC(=O)c1cccc(NC(=O)[C@@H](NC(=O)c2ccc(Oc3cccc(Cl)c3)cc2)c2ccc(OCc3ccccc3)cc2)c1	87	1	> 100	inactive	inactive
NC(=O)c1ccc(CNC(=O)[C@@H](N)c2ccc(OCc3ccccc3)cc2)cc1	33	–	> 50	inactive	inactive
CCCCCC(=O)N[C@H](C(=O)NCc1ccc(C(N)=O)cc1)c1ccccc1	15	–	> 50	inactive	inactive
CCCCCC(=O)N[C@H](C(=O)NCc1ccc(NC(C)=O)cc1)c1ccc(OCc2ccccc2)cc1	55	14	> 100	inactive	inactive
CCCC(O)C(=O)N[C@H](C(=O)NCc1ccc(C(N)=O)cc1)c1ccc(OCc2ccccc2)cc1 (some centres not stated)	< 10	–	> 50	inactive	inactive
CCCCCC(=O)N[C@H](C(=O)NCc1ccc(Cl)cc1)c1ccc(OCc2ccccc2)cc1	14	–	> 50	inactive	inactive
CCCCCC(=O)N[C@H](C(=O)NCC1CCC(C(N)=O)CC1)c1ccc(OCc2ccccc2)cc1 (some centres not stated)	29	–	> 50	inactive	inactive
NC(=O)c1ccc(CNC(=O)[C@@H](NC(=O)c2cccs2)c2ccc(OCc3ccccc3)cc2)cc1	72	8.4	> 50	inactive	inactive
CCCCCCCC(=O)N[C@H](C(=O)Nc1cccc(C(N)=O)c1)c1ccc(OCc2ccccc2)cc1	66	2.2	> 12.5	inactive	inactive
CCCCCC(=O)N[C@H](C(=O)NCCc1ccc(C(N)=O)cc1)c1ccc(OCc2ccccc2)cc1	62	7.7	> 100	inactive	inactive
CCCCCC(=O)N[C@H](C(=O)Nc1ccccc1C(N)=O)c1ccc(OCc2ccccc2)cc1	13	–	> 50	inactive	inactive
CCCCCC(=O)N[C@H](C(=O)Nc1ccc(C(N)=O)cc1)c1ccc(OCc2ccccc2)cc1	58	7	> 12.5	inactive	inactive
CCCCCC(=O)N[C@H](C(=O)Nc1ccc(CO)cc1)c1ccc(OCc2ccccc2)cc1	48	18	> 50	inactive	inactive

Compound	inhibition [1] [%]	EC50 (Genome polyprotein) [µM]	CC50 at 24 h [2] [µM]	inhibition [3]	inhibition (Trypsin (Homo sapiens))
NC(=O)c1cccc(NC(=O)[C@@H](NC(=O)c2ccc(C(=O)N3CCOCC3)cc2)c2ccc(OCc3ccccc3)cc2)c1	40	15	> 100	inactive	inactive
Cc1ccc(C(=O)c2cc(O)c(O)c([N+](=O)[O-])c2)cc1 [TOLCAPONE]	59	7.1	> 25	–	–
CCCCCC(=O)N[C@H](C(=O)NCc1ccc(C(N)=O)cc1)c1ccc(O)cc1	< 10	–	> 100	inactive	inactive
CCCCCC(=O)N[C@H](C(=O)NCCc1ccccc1)c1ccc(OCc2ccccc2)cc1	–	–	< 12.5	inactive	inactive
NC(=O)c1cccc(NC(=O)[C@@H](NC(=O)C2CCN(c3ccccc3)CC2)c2ccc(OCc3ccccc3)cc2)c1	46	–	> 50	inactive	inactive
CCCCCC(=O)N[C@H](C(=O)NCc1ccc(C(=O)O)cc1)c1ccc(OCc2ccccc2)cc1	14	–	> 50	inactive	inactive
CCCCCC(=O)N[C@@H](Cc1ccccc1)C(=O)NCc1ccc(C(N)=O)cc1	< 10	–	> 50	inactive	inactive
NC(=O)c1ccc(CNC(=O)[C@@H](NCc2ccccc2)c2ccc(OCc3ccccc3)cc2)cc1	36	–	> 50	inactive	inactive
CCCCCC(=O)N[C@H](C(=O)Nc1ccc(OC)cc1)c1ccc(OCc2ccccc2)cc1	10	–	> 25	inactive	inactive
CCCCCC(=O)N[C@H](C(=O)NCc1ccc(C(=O)NO)cc1)c1ccc(OCc2ccccc2)cc1	40	–	> 50	inactive	inactive
CCCCCC(=O)N[C@H](C(=O)NCc1ccc(NC(N)=O)cc1)c1ccc(OCc2ccccc2)cc1	–	–	–	inactive	inactive
CCCCCC(=O)N[C@H](C(=O)NCc1ccccc1)c1ccc(OCc2ccccc2)cc1	< 10	–	> 50	inactive	inactive
NC(=O)c1ccc(CNC(=O)[C@@H](NC(=O)/C=C/c2ccccc2)c2ccc(OCc3ccccc3)cc2)cc1	34	–	> 50	inactive	inactive
CCCCCC(=O)N[C@H](C(=O)N1CCC(C(N)=O)CC1)c1ccc(OCc2ccccc2)cc1	28	–	> 50	inactive	inactive
CCCCCC(=O)N[C@@H](C(=O)NCc1ccc(C(N)=O)cc1)c1ccc(OCc2ccc(C(F)(F)F)cc2)cc1	42	–	> 50	inactive	inactive
CCCCCC(=O)N[C@H](C(=O)Nc1ccc(CC(N)=O)cc1)c1ccc(OCc2ccccc2)cc1	47	–	> 50	inactive	inactive
CC(C)CCOc1ccc(C(=O)N[C@H](C(=O)Nc2cccc(C(N)=O)c2)c2ccc(OCc3ccccc3)cc2)cc1	49	–	> 50	inactive	inactive
NCCCCCC(=O)N[C@H](C(=O)NCc1ccc(C(N)=O)cc1)c1ccc(OCc2ccccc2)cc1	14	–	> 50	inactive	inactive
CCCCCC(=O)N[C@H](C(=O)NCc1cccc(OC)c1)c1ccc(OCc2ccccc2)cc1	< 10	–	> 50	inactive	inactive
COCCOCC(=O)N[C@H](C(=O)NCc1ccc(C(N)=O)cc1)c1ccc(OCc2ccccc2)cc1	27	–	> 50	inactive	inactive
